In ChEMBL document CHEMBL4138271, “Crystal Structures and Human Leukemia Cell Apoptosis Inducible Activities of Parthenolide Analogues Isolated from Piptocoma rufescens” (J Nat Prod, 2018):
pIC50: −log10 of the molar value. Activity calls are given as the source filed them. The calls are words filed in the database; no cut-off is given here.

Columns and labels:
MOLM-13 [1] = test: Induction of apoptosis in human MOLM13 cells assessed as caspase-3 activation at 10 nM after 72 hrs by immunoblotting analysis; format: functional, cell-based
How it was run: (§1)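 MOLM-13 cells treated 72 h with test compounds at 10 μM or PKC412 at 10 nM. Cells washed in ice-cold PBS, lysed at 10^8 cells/mL in NP-40 hypertonic buffer (pH 7.5) with protease/phosphatase inhibitors, then run on SDS-PAGE and PVDF. Blots probed 12 h with rabbit monoclonal cleaved caspase-3 (Asp175), β-actin as loading control. Representative of three independent experiments.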

EOL1 [2] = test: Induction of apoptosis in human EOL-1 cells assessed as caspase-3 activation at 10 nM after 72 hrs by immunoblotting analysis; format: functional, cell-based
How it was run: (§2)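 EOL-1 cells (RPMI 1640, 10% FBS, 37 °C, 5% CO2) exposed 72 h; compounds at 10 μM, PKC412 at 10 nM. Harvested, PBS-washed, lysed in hypertonic NP-40 buffer with protease/phosphatase inhibitors; SDS-PAGE, PVDF transfer, rabbit monoclonal cleaved caspase-3 (Asp175) antibody 12 h, secondary 1 h, chemiluminescent detection; β-actin loading control. Representative blots of three independent experiments.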

EOL1 [3] = test: Induction of apoptosis in human EOL-1 cells assessed as live cells at 1.1 uM after 24 hrs by Annexin-V FITC/7-AAD staining based flow cytometric method (reference value: 97.5%); format: functional
EOL1 [4] = test: Induction of apoptosis in human EOL-1 cells assessed as early apoptotic cells at 1.1 uM after 24 hrs by Annexin-V FITC/7-AAD staining based flow cytometric method (reference value: 1.94%); format: functional
MOLM-13 [5] = test: Induction of apoptosis in human MOLM13 cells assessed as late apoptotic cells at 1.1 uM after 24 hrs by Annexin-V FITC/7-AAD staining based flow cytometric method (reference value: 1.43%); format: functional
EOL1 [6] = test: Induction of apoptosis in human EOL-1 cells assessed as live cells at 0.56 uM after 24 hrs by Annexin-V FITC/7-AAD staining based flow cytometric method (reference value: 97.5%); format: functional
[7] = biological target: Transcription factor p65 (Homo sapiens) (UniProt Q04206); test: Inhibition of NFkappaB p65 in human MOLM13 cells at 10 uM after 72 hrs by immunoblotting method; format: cell-based
Chain of Transcription factor p65 (Homo sapiens) (Q04206 whole entry): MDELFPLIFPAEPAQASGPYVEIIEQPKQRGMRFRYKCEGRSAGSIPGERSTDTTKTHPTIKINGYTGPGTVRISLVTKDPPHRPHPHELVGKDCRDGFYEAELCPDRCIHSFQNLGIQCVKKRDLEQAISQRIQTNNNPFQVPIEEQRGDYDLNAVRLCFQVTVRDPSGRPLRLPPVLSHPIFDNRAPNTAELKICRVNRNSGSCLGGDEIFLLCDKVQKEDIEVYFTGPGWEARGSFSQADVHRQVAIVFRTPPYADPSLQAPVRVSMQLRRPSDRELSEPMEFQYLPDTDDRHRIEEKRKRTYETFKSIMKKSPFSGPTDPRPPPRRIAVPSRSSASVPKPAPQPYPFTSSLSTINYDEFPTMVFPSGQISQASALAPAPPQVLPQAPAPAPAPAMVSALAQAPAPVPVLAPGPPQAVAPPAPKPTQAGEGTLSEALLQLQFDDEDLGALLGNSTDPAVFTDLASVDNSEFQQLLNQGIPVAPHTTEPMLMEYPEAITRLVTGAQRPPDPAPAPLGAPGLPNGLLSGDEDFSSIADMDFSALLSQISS
How it was run: (§3)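 MOLM-13 or EOL-1 cells treated 72 h at 10 μM. Cells washed in ice-cold PBS and lysed in hypertonic NP-40 buffer (10 mM HEPES pH 7.5, 0.5 M NaCl) with protease/phosphatase inhibitors. Protein measured by BCA; SDS-PAGE onto PVDF. Probed 12 h with rabbit monoclonal NF-κB-p65 antibody, goat β-actin as loading control, then chemiluminescence. Blots representative of three independent experiments.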

MOLM-13 [8] = test: Induction of apoptosis in human MOLM13 cells assessed as necrotic cells at 1.1 uM after 24 hrs by Annexin-V FITC/7-AAD staining based flow cytometric method (reference value: 0%); format: functional
MOLM-13 [9] = test: Induction of apoptosis in human MOLM13 cells assessed as early apoptotic cells at 2.8 uM after 24 hrs by Annexin-V FITC/7-AAD staining based flow cytometric method (reference value: 11.8%); format: functional
MOLM-13 [10] = test: Induction of apoptosis in human MOLM13 cells assessed as live cells at 0.56 uM after 24 hrs by Annexin-V FITC/7-AAD staining based flow cytometric method (reference value: 86.8%); format: functional
EOL1 [11] = test: Induction of apoptosis in human EOL-1 cells assessed as caspase-3 activation at 10 uM after 72 hrs by immunoblotting analysis; format: functional, cell-based; how it was run: as §2
MOLM-13 [12] = test: Synergistic antileukemic activity against human MOLM13 cells assessed as concentration required for <= 75% cell survival after 72 hrs in presence of midostaurin by CellTiter 96 AQueous One solution cell proliferation assay; format: functional
EOL1 [13] = test: Cytotoxicity against human EOL-1 cells after 72 hrs by MTS assay; format: functional, cell-based; details: EOL1, 72 h
EOL1 [14] = test: Induction of apoptosis in human EOL-1 cells assessed as late apoptotic cells at 1.1 uM after 24 hrs by Annexin-V FITC/7-AAD staining based flow cytometric method (reference value: 0.535%); format: functional
EOL1 [15] = test: Induction of apoptosis in human EOL-1 cells assessed as necrotic cells at 2.8 uM after 24 hrs by Annexin-V FITC/7-AAD staining based flow cytometric method (reference value: 0.032%); format: functional
MOLM-13 [16] = test: Induction of apoptosis in human MOLM13 cells assessed as late apoptotic cells at 2.8 uM after 24 hrs by Annexin-V FITC/7-AAD staining based flow cytometric method (reference value: 1.43%); format: functional
MOLM-13 [17] = test: Induction of apoptosis in human MOLM13 cells assessed as live cells at 1.1 uM after 24 hrs by Annexin-V FITC/7-AAD staining based flow cytometric method (reference value: 86.8%); format: functional
EOL1 [18] = test: Induction of apoptosis in human EOL-1 cells assessed as early apoptotic cells at 2.8 uM after 24 hrs by Annexin-V FITC/7-AAD staining based flow cytometric method (reference value: 1.94%); format: functional
EOL1 [19] = test: Synergistic antileukemic activity against human EOL-1 cells assessed as concentration required for <= 75% cell survival after 72 hrs in presence of midostaurin by CellTiter 96 AQueous One solution cell proliferation assay; format: functional
MOLM-13 [20] = test: Cytotoxicity against human MOLM13 cells after 72 hrs by MTS assay; format: functional, cell-based; details: MOLM-13, 72 h
EOL1 [21] = test: Induction of apoptosis in human EOL-1 cells assessed as late apoptotic cells at 2.8 uM after 24 hrs by Annexin-V FITC/7-AAD staining based flow cytometric method (reference value: 0.535%); format: functional
[22] = biological target: Transcription factor p65 (Homo sapiens) (UniProt Q04206); test: Inhibition of NFkappaB p65 in human EOL-1 cells at 10 uM after 72 hrs by immunoblotting method; format: cell-based; how it was run: as §3
HT-29 = test: Cytotoxicity against human HT-29 cells after 72 hrs by MTS assay; format: functional, cell-based; details: HT-29, 72 h
MOLM-13 [23] = test: Induction of apoptosis in human MOLM13 cells assessed as live cells at 2.8 uM after 24 hrs by Annexin-V FITC/7-AAD staining based flow cytometric method (reference value: 86.8%); format: functional
MOLM-13 [24] = test: Induction of apoptosis in human MOLM13 cells assessed as early apoptotic cells at 0.56 uM after 24 hrs by Annexin-V FITC/7-AAD staining based flow cytometric method (reference value: 11.8%); format: functional
EOL1 [25] = test: Induction of apoptosis in human EOL-1 cells assessed as early apoptotic cells at 0.56 uM after 24 hrs by Annexin-V FITC/7-AAD staining based flow cytometric method (reference value: 1.94%); format: functional
MOLM-13 [26] = test: Induction of apoptosis in human MOLM13 cells assessed as early apoptotic cells at 1.1 uM after 24 hrs by Annexin-V FITC/7-AAD staining based flow cytometric method (reference value: 11.8%); format: functional
MOLM-13 [27] = test: Induction of apoptosis in human MOLM13 cells assessed as necrotic cells at 2.8 uM after 24 hrs by Annexin-V FITC/7-AAD staining based flow cytometric method (reference value: 0%); format: functional
MOLM-13 [28] = test: Induction of apoptosis in human MOLM13 cells assessed as necrotic cells at 0.56 uM after 24 hrs by Annexin-V FITC/7-AAD staining based flow cytometric method (reference value: 0%); format: functional
MOLM-13 [29] = test: Induction of apoptosis in human MOLM13 cells assessed as late apoptotic cells at 0.56 uM after 24 hrs by Annexin-V FITC/7-AAD staining based flow cytometric method (reference value: 1.43%); format: functional
MOLM-13 [30] = test: Induction of apoptosis in human MOLM13 cells assessed as caspase-3 activation at 10 uM after 72 hrs by immunoblotting analysis; format: functional, cell-based; how it was run: as §1
EOL1 [31] = test: Induction of apoptosis in human EOL-1 cells assessed as late apoptotic cells at 0.56 uM after 24 hrs by Annexin-V FITC/7-AAD staining based flow cytometric method (reference value: 0.535%); format: functional
EOL1 [32] = test: Induction of apoptosis in human EOL-1 cells assessed as necrotic cells at 0.56 uM after 24 hrs by Annexin-V FITC/7-AAD staining based flow cytometric method (reference value: 0.032%); format: functional
EOL1 [33] = test: Induction of apoptosis in human EOL-1 cells assessed as live cells at 2.8 uM after 24 hrs by Annexin-V FITC/7-AAD staining based flow cytometric method (reference value: 97.5%); format: functional
EOL1 [34] = test: Induction of apoptosis in human EOL-1 cells assessed as necrotic cells at 1.1 uM after 24 hrs by Annexin-V FITC/7-AAD staining based flow cytometric method (reference value: 0.032%); format: functional

SMILES: CO[C@@H]1[C@H](N(C)C(=O)c2ccccc2)C[C@H]2O[C@]1(C)n1c3ccccc3c3c4c(c5c6ccccc6n2c5c31)C(=O)NC4
- Activity (MOLM-13 [1]): Active
- Activity (EOL1 [2]): Active

SMILES: C=C(C)C(=O)O[C@H]1C[C@@]2(C)OC(=CC2=O)/C(CO)=C\[C@H]2OC(=O)C(=C)[C@H]12 [GOIAZENSOLIDE]
- Activity (EOL1 [3]): 3.99%
- Activity (EOL1 [4]): 0.281%
- Activity (MOLM-13 [5]): 94.6%
- Activity (EOL1 [6]): 91.7%
- inhibition [7]: Active
- Activity (MOLM-13 [8]): 1.86%
- Activity (MOLM-13 [9]): 0.203%
- Activity (MOLM-13 [10]): 81.8%
- Activity (EOL1 [11]): Active
- Activity (MOLM-13 [12]): 0.42 µM
- pIC50 (EOL1 [13]): 5.96
- Activity (EOL1 [14]): 93.3%
- Activity (EOL1 [15]): 0.189%
- Activity (MOLM-13 [16]): 97.7%
- Activity (MOLM-13 [17]): 2.54%
- Activity (EOL1 [18]): 0%
- Activity (EOL1 [19]): 0.56 µM
- pIC50 (MOLM-13 [20]): 6.07
- Activity (EOL1 [21]): 99.8%
- inhibition [22]: Active
- pIC50 (HT-29): 6.25
- Activity (MOLM-13 [23]): 0.135%
- Activity (MOLM-13 [24]): 14.7%
- Activity (EOL1 [25]): 1.84%
- Activity (MOLM-13 [26]): 0.958%
- Activity (MOLM-13 [27]): 1.96%
- Activity (MOLM-13 [28]): 0.392%
- Activity (MOLM-13 [29]): 3.18%
- Activity (MOLM-13 [30]): Active
- Activity (EOL1 [31]): 6.18%
- Activity (EOL1 [32]): 0.306%
- Activity (EOL1 [33]): 0.01%
- Activity (EOL1 [34]): 2.4%
